These results are taken from ChEMBL document CHEMBL1949649, “5-sulfonyl-benzimidazoles as selective CB2 agonists-part 2” (Bioorg Med Chem Lett, 2012).

≈ marks a conversion by molar mass, not a printed value. Calls of active or inactive are those of the source. No cut-off for these calls is given here. Bounds are passed on as bounds.

Series [1] can be described thus: Drug metabolism in human liver microsomes after 15 mins. It is filed as ADME, Microsome. The note with it: read-out: Drug metabolism. In general terms: Microsomes from liver hold many membrane-bound enzymes, among them those of drug oxidation.
For series [2], the target named is Cannabinoid receptor 1 (Homo sapiens, UniProt P21554). The experiment in a line: Agonist activity at human CB1 receptor. It is filed as functional.
For series [3], the target named is Cannabinoid receptor 2 (Homo sapiens, UniProt P34972). The experiment in a line: Agonist activity at human CB2 receptor. It is filed as functional.
The test system of series [4] is Rattus norvegicus. Briefly: Toxicity in rat chronic constriction injury-induced neuropathic pain model assessed as tolerance at 40 mg/kg/day, sc after 5 to 8 days. It is filed as organism-based. Further details: route subcutaneous. The following applies: in vivo. In outline: (§1)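 Chronic constriction injury of rats (n = 7 per group); daily subcutaneous dosing over repeated days, with morphine as comparator. Cold allodynia read as lifting on a cold plate at 0 °C for 4 min.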

Series [5] is described as follows: Solubility of the compound in 10% cyclodextrin.
Series [6] is described as follows: Half life in Beagle dog at 1 mg/kg, iv. It is filed as ADME, organism-based, Canis lupus familiaris. Further details: dose 1 mg/kg, route intravenous. The following applies: in vivo. In outline: (§2)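 Beagle dogs dosed at 1 mg/kg iv and 5 mg/kg po; plasma kinetics give clearance, volume of distribution, iv and po half-life, and absolute oral bioavailability.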
The subject of series [7] is Rattus norvegicus. Briefly: Antiallodynic activity in rat chronic constriction injury-induced neuropathic pain model assessed as reversal of pain response at 40 mg/kg/day, sc. In kind it is functional, organism-based. In outline:
as §1

A short description of series [8]: Absolute oral bioavailability in Sprague-Dawley rat at 10 mg/kg. In kind it is ADME, organism-based. The note with it: in vivo.
The test system of series [9] is Rattus norvegicus. The experiment in a line: Toxicity in rat up to 40 mg/kg, ip by modified tetrad test. It is filed as organism-based. Further details: dose 40 mg/kg, route intraperitoneal. The note with it: in vivo.
Series [10] concerns Rattus norvegicus. The experiment in a line: Antiallodynic activity in rat chronic constriction injury-induced neuropathic pain model assessed as reversal of pain response at 40 mg/kg/day, sc after 12 days. It is filed as functional, organism-based. In outline:
as §1

A short description of series [11]: Half life in Sprague-Dawley rat at 2.5 mg/kg, iv. In kind it is ADME, organism-based. The note with it: in vivo. Further details: dose 2.5 mg/kg, route intravenous.
Series [12] in a line: Half life in Beagle dog at 5 mg/kg, po. Further details: dose 5 mg/kg, route oral. The following applies: in vivo. It is filed as ADME, organism-based, Canis lupus familiaris. In outline:
as §2

Series [13] is filed under the species Rattus norvegicus. The experiment in a line: Antihyperalgesic activity against Freund's adjuvant-induced thermal hyperalgesia in rat. In kind it is functional, organism-based.
Series [14] can be described thus: Half life in Sprague-Dawley rat at 10 mg/kg, po. Further details: dose 10 mg/kg, route oral. The following applies: in vivo. It is filed as ADME, organism-based.
Series [15] is described as follows: Drug metabolism in human liver microsomes at 5 uM after 60 mins. It is filed as ADME, Microsome. The note with it: read-out: Drug metabolism. In outline:
(§3)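 Test compound incubated at 5 µM with liver microsomes (human, rat, mouse or dog) for 60 min; read-out is % of compound metabolised.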

Series [16] deals with Rattus norvegicus. Briefly: Antinociceptive activity in rat at 10 mg/kg by tail withdrawal reflex test. It is filed as functional, organism-based. Further details: dose 10 mg/kg.
Series [17] can be described thus: Clearance in Sprague-Dawley rat at 2.5 mg/kg, iv and 10 mg/kg, po. In kind it is ADME, organism-based. The following applies: in vivo.
Series [18] in a line: Solubility of the compound in water. In kind it is physicochemical.
The nature of series [19]: Drug metabolism in dog liver microsomes at 5 uM after 60 mins. It is filed as ADME, Canis lupus familiaris, Microsome. The following applies: read-out: Drug metabolism. In outline: as §3
The subject of series [20] is Rattus norvegicus. The experiment in a line: Antinociceptive activity in rat at 10 mg/kg by paw flick test. It is filed as functional, organism-based. Further details: dose 10 mg/kg.
For series [21], the species on record is Rattus norvegicus. Briefly: Antihyperalgesic activity against carrageenan-induced thermal hyperalgesia in rat. It is filed as functional, organism-based.
Series [22] deals with Mus musculus. Briefly: Antiinflammatory activity in mouse EAE model of multiple sclerosis assessed as delay in neurological signs of autoimmune encephalomyelitis disease progression at 40 mg/kg/day, po administered from day 8 to day 16. It is filed as functional, organism-based. In outline:
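Mice with experimental autoimmune encephalomyelitis given chronic oral dosing at 40 mg/kg; neurological signs scored as EAE disease scores over time.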

A short description of series [23]: Ratio drug uptake in brain to plasma of Sprague-Dawley rat at 2.5 mg/kg, iv and 10 mg/kg, po. It is filed as ADME, organism-based. The note with it: read-out: BPR. In outline: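 Rat tissue distribution study; brain and plasma levels compared as brain/plasma ratio.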
The nature of series [24]: Clearance in Beagle dog at 1 mg/kg, iv and 5 mg/kg, po. It is filed as ADME, organism-based, Canis lupus familiaris. The note with it: in vivo. In outline:
as §2

Series [25] is described as follows: Drug metabolism in mouse liver microsomes at 5 uM after 60 mins. It is filed as ADME, Microsome. The following applies: read-out: Drug metabolism. In outline:
as §3

Series [26] can be described thus: Volume of distribution in Sprague-Dawley rat at 2.5 mg/kg, iv and 10 mg/kg, po. In kind it is ADME, organism-based. The following applies: in vivo.
Series [27] is described as follows: Drug metabolism in rat liver microsomes at 5 uM after 60 mins. It is filed as ADME, Microsome. The note with it: read-out: Drug metabolism. In outline:
as §3

The nature of series [28]: Lipophilicity, Log P of the compound. It is filed as physicochemical. The note with it: octanol/water.
The test system of series [29] is Rattus norvegicus. Briefly: Antinociceptive activity in rat at 10 mg/kg by hot plate method. Further details: dose 10 mg/kg. In kind it is functional, organism-based. On the technique in general: Thermal pain tests record how soon the animal reacts.
The nature of series [30]: Volume of distribution in Beagle dog at 1 mg/kg, iv and 5 mg/kg, po. In kind it is ADME, organism-based, Canis lupus familiaris. The following applies: in vivo. In outline:
as §2

A short description of series [31]: Absolute oral bioavailability in Beagle dog at 5 mg/kg. In kind it is ADME, organism-based, Canis lupus familiaris. The following applies: in vivo. In outline: as §2

Sequence of Cannabinoid receptor 2 (P34972 whole entry): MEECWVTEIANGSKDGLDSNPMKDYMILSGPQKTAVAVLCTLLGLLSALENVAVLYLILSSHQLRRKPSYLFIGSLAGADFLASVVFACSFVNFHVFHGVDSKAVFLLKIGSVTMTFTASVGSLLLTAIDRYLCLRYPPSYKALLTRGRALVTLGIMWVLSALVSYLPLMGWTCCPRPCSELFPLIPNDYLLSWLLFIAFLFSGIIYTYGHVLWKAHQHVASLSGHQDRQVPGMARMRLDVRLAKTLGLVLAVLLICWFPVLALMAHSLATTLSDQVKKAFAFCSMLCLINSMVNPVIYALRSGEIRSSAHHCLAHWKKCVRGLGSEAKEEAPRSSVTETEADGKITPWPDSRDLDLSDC
Sequence of Cannabinoid receptor 1 (P21554 whole entry): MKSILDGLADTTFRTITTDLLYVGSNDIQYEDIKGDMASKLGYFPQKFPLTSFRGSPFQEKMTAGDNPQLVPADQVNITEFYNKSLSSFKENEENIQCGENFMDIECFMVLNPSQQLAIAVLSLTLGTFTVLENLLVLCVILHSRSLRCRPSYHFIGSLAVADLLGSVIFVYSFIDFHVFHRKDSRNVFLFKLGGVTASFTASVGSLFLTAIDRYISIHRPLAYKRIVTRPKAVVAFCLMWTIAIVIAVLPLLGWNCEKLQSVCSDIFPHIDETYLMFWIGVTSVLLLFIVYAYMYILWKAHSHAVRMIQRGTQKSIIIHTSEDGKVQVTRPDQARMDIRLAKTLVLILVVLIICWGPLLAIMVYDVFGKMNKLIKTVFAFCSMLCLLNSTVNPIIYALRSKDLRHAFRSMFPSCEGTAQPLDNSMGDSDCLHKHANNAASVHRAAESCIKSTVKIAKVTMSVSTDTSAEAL

As usually defined, the EC50 is the midpoint of the concentration-response curve. On to `CC(C)(C)c1nc2cc(S(=O)(=O)CCCC(F)(F)F)ccc2n1CC1CCN(C=O)CC1`, for which, in series [1], the metabolised at 0.25 h was 17%. This molecule also displayed an EC50 in series [2] of 5620 nM.

With `CC(=O)N1CCC(Cn2c(C(C)(C)C)nc3cc(S(=O)(=O)CCCC(F)(F)F)ccc32)CC1`, the values for the 50% effective concentration (EC50) in series [3] and in [2] were 13 nM and greater than 10000 nM, respectively. Also, the metabolised at 0.25 h in [1] was 17%.

As for `CC(C)(C)c1nc2cc(S(=O)(=O)CC3CC3)ccc2n1CC1CCN(C=O)CC1`, the metabolised at 0.25 h in [1] is 16%. In series [2], this molecule gave an EC50 of 2510 nM.

For the molecule `CN1CC[C@]23c4c5ccc(O)c4O[C@H]2[C@@H](O)C=C[C@H]3[C@H]1C5` [MORPHINE], the Activity result in [4] was “Non-toxic”.

On to `CC(C)(C)c1nc2cc(S(=O)(=O)CCCC(F)(F)F)ccc2n1CC1CCNCC1`, for which the EC50 in series [3] was 240 nM; in series [2], greater than 10000 nM.

Molecule `COCCCNc1cc(S(=O)(=O)c2ccc3c(c2)nc(C(C)(C)C)n3CC2CCOCC2)ccn1` gave an EC50 in [3] of 0.8 nM. Besides, the metabolised at 0.25 h in series [1] came out at 99%.

On to `CC(=O)N1CCC(Cn2c(C(C)(C)C)nc3cc(S(=O)(=O)c4ccncc4)ccc32)CC1`, for which the EC50 in series [3] is 4.6 nM; in series [2], greater than 10000 nM. Besides, in series [1], the metabolised at 0.25 h worked out at 29%.

Molecule `COCC(=O)N1CCC(Cn2c(C(C)(C)C)nc3cc(S(=O)(=O)CCCC(F)(F)F)ccc32)CC1` had an EC50 in [2] greater than 10000 nM.

Take `CC(C)(C)c1nc2cc(S(=O)(=O)c3ccnc(OCCCO)c3)ccc2n1CC1CCOCC1`: the midpoint of the response in series [3], the EC50, lay at 1.2 nM. Moreover, the metabolised at 0.25 h in series [1] is 40%.

In series [3], `COCCCOc1cc(S(=O)(=O)c2ccc3c(c2)nc(C(C)(C)C)n3CC2CCOCC2)ccn1` displayed an EC50 of 0.5 nM. For the same molecule, the metabolised at 0.25 h in [1] worked out at 100%.

By solubility is commonly meant the dissolved amount per volume that the medium holds. A higher solubility goes with a readily soluble substance. A word on the half-life: it is the time in which the quantity being followed falls by half. A higher half-life goes with slow loss. One may read the bioavailability as the share of a dose that reaches the circulation, judged against a reference dose that is usually intravenous. Usually logP stands for the decadic logarithm of the partition coefficient of the neutral form, usually between octanol and water. Read a high logP as a more lipophilic compound. With `CC(=O)N1CCC(Cn2c(C(C)(C)C)nc3cc(S(=O)(=O)c4nccs4)ccc32)CC1`, the solubility is 8000 µg/mL (≈ 17.4 mM) in series [5] and 20 µg/mL (≈ 0.0434 mM) in series [18]. Besides, the half-life in series [6] was 4 h; in [11], 3.5 h; in series [12] it was 5 h; in series [14] it was 3.1 h. The EC50 came out at 7.7 nM in series [3] and 3430 nM in series [2]. Moreover, the outcome in series [7], in series [10] and in [22] was Active. Also, the bioavailability in series [8] was 35%; in [31] it was 100%. Further, the Activity entry in series [9] is “Non-toxic”. For the same molecule, the outcome in [13], in [16], in series [20], in series [21] and in [29] was inactive. Further, the metabolised at 1 h, 5 µM in series [15] worked out at 12%; in series [19], 0%; in [25], 6%; in series [27] it was 0%. Besides, the results for the clearance in series [17] and in series [24] were 53.3 mL/min/kg and 11.7 mL/min/kg, respectively. For the same molecule, the metabolised at 0.25 h in [1] is 9%. Moreover, the Kp in [23] was determined as 0.05. Moreover, the values for the Vd in series [26] and in series [30] were 1.3 L/kg and 3.7 L/kg, respectively. The logP in series [28] was determined as 1.9.

Molecule `CC(=O)N1CCC(Cn2c(C(C)(C)C)nc3cc(S(=O)(=O)CCCO)ccc32)CC1` had a concentration giving a half-maximal response (EC50) in series [2] greater than 10000 nM.

Consider `CC(C)(C)c1nc2cc(S(=O)(=O)CCCC(F)(F)F)ccc2n1CC1CCN(C(=O)C(F)(F)F)CC1`, for which, in series [1], the metabolised at 0.25 h worked out at 20%. The half-maximal effective concentration (EC50) in series [2] was greater than 10000 nM.

Turning to `CCC(=O)N1CCC(Cn2c(C(C)(C)C)nc3cc(S(=O)(=O)CCCC(F)(F)F)ccc32)CC1`, the metabolised at 0.25 h in series [1] worked out at 4%. In [2], this molecule showed a concentration giving a half-maximal response (EC50) greater than 10000 nM.

The molecule `COCCOc1cc(S(=O)(=O)c2ccc3c(c2)nc(C(C)(C)C)n3CC2CCOCC2)ccn1` came in with an EC50 in [3] of 1.3 nM. For the same molecule, the metabolised at 0.25 h in series [1] was found to be 53%.
